Laboratory results published in ChEMBL document CHEMBL4689842, “EUbOPEN Chemogenomics Library wave 1” (2021).
Several values for one entry are separate records, joined by “and”; a condition that tells them apart may be missing. Identical values can stand only once.

System: HEK-293T
Test: Multiplex assay against HEK293T;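 for Population Tubulin-Different-Phenotype (%): share of the cells with healthy nuclei that show this phenotype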
Assay type: toxicity, cell-based
Settings: human
How it was run: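 On a CQ1 microscope at 37°C and 5% CO2, live cells were imaged after compound addition. They had been stained at seeding with Hoechst33342, BioTracker Green Microtubule Cytoskeleton Dye, MitoTracker Red and Annexin V Alexa Fluor 680. CellPathfinder machine-learning gating assigned cells to Hoechst high-intensity objects or normal cells, normal cells to healthy, pyknosed or fragmented nuclei, and pyknosed cells to mitotic or apoptotic. Tubulin, mitochondrial-mass and membrane-permeability phenotypes are per cents of healthy-nucleus cells.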

[1] = 12 h, 1 µM, compound concentration 1 uM, replicate 1
[2] = 12 h, 1 µM, compound concentration 1 uM, replicate 2
[3] = 12 h, 10 µM, compound concentration 10 uM, replicate 1
[4] = 12 h, 10 µM, compound concentration 10 uM, replicate 2
[5] = 24 h, 1 µM, compound concentration 1 uM, replicate 1
[6] = 24 h, 1 µM, compound concentration 1 uM, replicate 2
[7] = 24 h, 10 µM, compound concentration 10 uM, replicate 1
[8] = 24 h, 10 µM, compound concentration 10 uM, replicate 2
[9] = 48 h, 1 µM, compound concentration 1 uM, replicate 1
[10] = 48 h, 1 µM, compound concentration 1 uM, replicate 2
[11] = 48 h, 10 µM, compound concentration 10 uM, replicate 1
[12] = 48 h, 10 µM, compound concentration 10 uM, replicate 2

CN1CCC[C@@H]1CCO[C@](C)(c1ccccc1)c1ccc(Cl)cc1.O=C(O)/C=C/C(=O)O [CLEMASTINE FUMARATE]
Population Apoptotic (%) [1]: 56%
Population Fragmented Nuclei (%) [1]: 10%
Population Healthy Nuclei (%) [1]: 23%
Population Hoechst High Intensity Objects (%) [1]: 9%
Population Membrane Permeable-Phenotype (%) [1]: 5%
Population Mitochondria Different-Phenotype (%) [1]: 96%
Population Mitotic Cells (%) [1]: 43%
Population Normal (%) [1]: 90%
Population Pyknosed Nuclei (%) [1]: 65%
Population Tubulin-Different-Phenotype (%) [1]: 78%
Total Cell Count [1]: 278
Population Apoptotic (%) [2]: 25%
Population Fragmented Nuclei (%) [2]: 4%
Population Healthy Nuclei (%) [2]: 32%
Population Hoechst High Intensity Objects (%) [2]: 3%
Population Membrane Permeable-Phenotype (%) [2]: 13%
Population Mitochondria Different-Phenotype (%) [2]: 48%
Population Mitotic Cells (%) [2]: 75%
Population Normal (%) [2]: 96%
Population Pyknosed Nuclei (%) [2]: 62%
Population Tubulin-Different-Phenotype (%) [2]: 52%
Total Cell Count [2]: 217
Population Apoptotic (%) [3]: 92%
Population Fragmented Nuclei (%) [3]: 14%
Population Healthy Nuclei (%) [3]: 17%
Population Hoechst High Intensity Objects (%) [3]: 18%
Population Membrane Permeable-Phenotype (%) [3]: 6%
Population Mitochondria Different-Phenotype (%) [3]: 100%
Population Mitotic Cells (%) [3]: 7%
Population Normal (%) [3]: 81%
Population Pyknosed Nuclei (%) [3]: 67%
Population Tubulin-Different-Phenotype (%) [3]: 93%
Total Cell Count [3]: 209
Population Apoptotic (%) [4]: 85%
Population Fragmented Nuclei (%) [4]: 6%
Population Healthy Nuclei (%) [4]: 15%
Population Hoechst High Intensity Objects (%) [4]: 6%
Population Membrane Permeable-Phenotype (%) [4]: 4%
Population Mitochondria Different-Phenotype (%) [4]: 96%
Population Mitotic Cells (%) [4]: 14%
Population Normal (%) [4]: 93%
Population Pyknosed Nuclei (%) [4]: 78%
Population Tubulin-Different-Phenotype (%) [4]: 92%
Total Cell Count [4]: 172
Population Apoptotic (%) [5]: 59%
Population Fragmented Nuclei (%) [5]: 12%
Population Healthy Nuclei (%) [5]: 18%
Population Hoechst High Intensity Objects (%) [5]: 21%
Population Membrane Permeable-Phenotype (%) [5]: 0%
Population Mitochondria Different-Phenotype (%) [5]: 95%
Population Mitotic Cells (%) [5]: 40%
Population Normal (%) [5]: 78%
Population Pyknosed Nuclei (%) [5]: 68%
Population Tubulin-Different-Phenotype (%) [5]: 63%
Total Cell Count [5]: 274
Population Apoptotic (%) [6]: 42%
Population Fragmented Nuclei (%) [6]: 7%
Population Healthy Nuclei (%) [6]: 60%
Population Hoechst High Intensity Objects (%) [6]: 1%
Population Membrane Permeable-Phenotype (%) [6]: 4%
Population Mitochondria Different-Phenotype (%) [6]: 56%
Population Mitotic Cells (%) [6]: 57%
Population Normal (%) [6]: 98%
Population Pyknosed Nuclei (%) [6]: 32%
Population Tubulin-Different-Phenotype (%) [6]: 60%
Total Cell Count [6]: 273
Population Fragmented Nuclei (%) [7]: 15%
Population Healthy Nuclei (%) [7]: 11%
Population Hoechst High Intensity Objects (%) [7]: 23%
Population Membrane Permeable-Phenotype (%) [7]: 0%
Population Mitochondria Different-Phenotype (%) [7]: 100%
Population Normal (%) [7]: 76%
Population Pyknosed Nuclei (%) [7]: 72%
Population Tubulin-Different-Phenotype (%) [7]: 94%
Total Cell Count [7]: 211
Population Apoptotic (%) [8]: 92%
Population Fragmented Nuclei (%) [8]: 4%
Population Healthy Nuclei (%) [8]: 20%
Population Hoechst High Intensity Objects (%) [8]: 6%
Population Membrane Permeable-Phenotype (%) [8]: 6%
Population Mitochondria Different-Phenotype (%) [8]: 93%
Population Mitotic Cells (%) [8]: 7%
Population Normal (%) [8]: 93%
Population Pyknosed Nuclei (%) [8]: 74%
Population Tubulin-Different-Phenotype (%) [8]: 93%
Total Cell Count [8]: 159
Population Apoptotic (%) [9]: 66%
Population Fragmented Nuclei (%) [9]: 21%
Population Healthy Nuclei (%) [9]: 11%
Population Hoechst High Intensity Objects (%) [9]: 23%
Population Membrane Permeable-Phenotype (%) [9]: 4%
Population Mitochondria Different-Phenotype (%) [9]: 88%
Population Mitotic Cells (%) [9]: 33%
Population Normal (%) [9]: 76%
Population Pyknosed Nuclei (%) [9]: 66%
Population Tubulin-Different-Phenotype (%) [9]: 72%
Total Cell Count [9]: 276
Population Apoptotic (%) [10]: 21%
Population Fragmented Nuclei (%) [10]: 4%
Population Healthy Nuclei (%) [10]: 81%
Population Hoechst High Intensity Objects (%) [10]: 1%
Population Membrane Permeable-Phenotype (%) [10]: 5%
Population Mitochondria Different-Phenotype (%) [10]: 29%
Population Mitotic Cells (%) [10]: 78%
Population Normal (%) [10]: 98%
Population Pyknosed Nuclei (%) [10]: 13%
Population Tubulin-Different-Phenotype (%) [10]: 60%
Total Cell Count [10]: 406
Population Apoptotic (%) [11]: 86%
Population Fragmented Nuclei (%) [11]: 24%
Population Healthy Nuclei (%) [11]: 1%
Population Hoechst High Intensity Objects (%) [11]: 23%
Population Membrane Permeable-Phenotype (%) [11]: 0%
Population Mitochondria Different-Phenotype (%) [11]: 100%
Population Mitotic Cells (%) [11]: 13%
Population Normal (%) [11]: 76%
Population Pyknosed Nuclei (%) [11]: 73%
Population Tubulin-Different-Phenotype (%) [11]: 66%
Total Cell Count [11]: 230
Population Apoptotic (%) [12]: 97%
Population Fragmented Nuclei (%) [12]: 14%
Population Healthy Nuclei (%) [12]: 15%
Population Hoechst High Intensity Objects (%) [12]: 8%
Population Membrane Permeable-Phenotype (%) [12]: 8%
Population Mitochondria Different-Phenotype (%) [12]: 83%
Population Mitotic Cells (%) [12]: 2%
Population Normal (%) [12]: 91%
Population Pyknosed Nuclei (%) [12]: 69%
Population Tubulin-Different-Phenotype (%) [12]: 75%
Total Cell Count [12]: 168

NC(=O)Nc1cc(-c2cccc(F)c2)sc1C(=O)N[C@H]1CCCNC1 [AZD-7762]
Population Fragmented Nuclei (%) [1]: 18%
Population Healthy Nuclei (%) [1]: 54%
Population Hoechst High Intensity Objects (%) [1]: 13%
Population Mitochondria Different-Phenotype (%) [1]: 5%
Population Normal (%) [1]: 86%
Population Pyknosed Nuclei (%) [1]: 26%
Population Tubulin-Different-Phenotype (%) [1]: 3%
Total Cell Count [1]: 661
Population Apoptotic (%) [2]: 18%
Population Fragmented Nuclei (%) [2]: 6%
Population Healthy Nuclei (%) [2]: 73%
Population Hoechst High Intensity Objects (%) [2]: 5%
Population Membrane Permeable-Phenotype (%) [2]: 5%
Population Mitochondria Different-Phenotype (%) [2]: 20%
Population Mitotic Cells (%) [2]: 81%
Population Normal (%) [2]: 94%
Population Pyknosed Nuclei (%) [2]: 19%
Population Tubulin-Different-Phenotype (%) [2]: 25%
Total Cell Count [2]: 1132
Population Fragmented Nuclei (%) [3]: 28% and 23%
Population Hoechst High Intensity Objects (%) [3]: 18% and 14%
Population Membrane Permeable-Phenotype (%) [3]: 5% and 4%
Population Normal (%) [3]: 81% and 85%
Population Pyknosed Nuclei (%) [3]: 59% and 21%
Population Apoptotic (%) [4]: 27% and 9%
Population Fragmented Nuclei (%) [4]: 8% and 10%
Population Healthy Nuclei (%) [4]: 28% and 66%
Population Hoechst High Intensity Objects (%) [4]: 4% and 2%
Population Membrane Permeable-Phenotype (%) [4]: 0% and 3%
Population Mitochondria Different-Phenotype (%) [4]: 30% and 18%
Population Mitotic Cells (%) [4]: 72% and 90%
Population Normal (%) [4]: 95% and 97%
Population Pyknosed Nuclei (%) [4]: 63% and 22%
Population Tubulin-Different-Phenotype (%) [4]: 14% and 21%
Population Apoptotic (%) [5]: 19%
Population Fragmented Nuclei (%) [5]: 18%
Population Healthy Nuclei (%) [5]: 42%
Population Hoechst High Intensity Objects (%) [5]: 12%
Population Membrane Permeable-Phenotype (%) [5]: 9%
Population Mitochondria Different-Phenotype (%) [5]: 7%
Population Mitotic Cells (%) [5]: 80%
Population Normal (%) [5]: 87%
Population Pyknosed Nuclei (%) [5]: 38%
Population Tubulin-Different-Phenotype (%) [5]: 14%
Total Cell Count [5]: 632
Population Apoptotic (%) [6]: 35%
Population Fragmented Nuclei (%) [6]: 8%
Population Healthy Nuclei (%) [6]: 39%
Population Hoechst High Intensity Objects (%) [6]: 6%
Population Membrane Permeable-Phenotype (%) [6]: 8%
Population Mitochondria Different-Phenotype (%) [6]: 33%
Population Mitotic Cells (%) [6]: 64%
Population Normal (%) [6]: 93%
Population Pyknosed Nuclei (%) [6]: 51%
Population Tubulin-Different-Phenotype (%) [6]: 62%
Total Cell Count [6]: 1019
Population Apoptotic (%) [7]: 26% and 66%
Population Fragmented Nuclei (%) [7]: 22% and 33%
Population Hoechst High Intensity Objects (%) [7]: 13% and 14%
Population Membrane Permeable-Phenotype (%) [7]: 8% and 0%
Population Mitotic Cells (%) [7]: 73% and 33%
Population Normal (%) [7]: 86% and 85%
Population Pyknosed Nuclei (%) [7]: 36% and 58%
Population Tubulin-Different-Phenotype (%) [7]: 36% and 50%
Population Apoptotic (%) [8]: 52% and 23%
Population Fragmented Nuclei (%) [8]: 12% and 17%
Population Hoechst High Intensity Objects (%) [8]: 6% and 5%
Population Membrane Permeable-Phenotype (%) [8]: 10%
Population Mitochondria Different-Phenotype (%) [8]: 20% and 48%
Population Mitotic Cells (%) [8]: 47% and 76%
Population Normal (%) [8]: 93% and 95%
Population Pyknosed Nuclei (%) [8]: 80% and 47%
Population Tubulin-Different-Phenotype (%) [8]: 30% and 63%
Population Apoptotic (%) [11]: 75%
Population Fragmented Nuclei (%) [11]: 43%
Population Healthy Nuclei (%) [11]: 3%
Population Hoechst High Intensity Objects (%) [11]: 21%
Population Membrane Permeable-Phenotype (%) [11]: 0%
Population Mitochondria Different-Phenotype (%) [11]: 100%
Population Mitotic Cells (%) [11]: 25%
Population Normal (%) [11]: 78%
Population Pyknosed Nuclei (%) [11]: 53%
Population Tubulin-Different-Phenotype (%) [11]: 0%
Total Cell Count [11]: 191
Population Fragmented Nuclei (%) [12]: 13%
Population Healthy Nuclei (%) [12]: 12%
Population Hoechst High Intensity Objects (%) [12]: 8%
Population Membrane Permeable-Phenotype (%) [12]: 5%
Population Mitochondria Different-Phenotype (%) [12]: 66%
Population Mitotic Cells (%) [12]: 24%
Population Normal (%) [12]: 91%
Population Pyknosed Nuclei (%) [12]: 74%
Population Tubulin-Different-Phenotype (%) [12]: 61%
Total Cell Count [12]: 161
